Measurements reported in ChEMBL document CHEMBL1149790, “Synthesis of some novel thiourea derivatives obtained from 5-[(4-aminophenoxy)methyl]-4-alkyl/aryl-2,4-dihydro-3H-1,2,4-triazole-3-thiones and evaluation as antiviral/anti-HIV and anti-tuberculosis agents” (Eur J Med Chem, 2008).
≈ marks a conversion by molar mass, not a printed value. Calls of active or inactive are those of the source. The rule behind the calls is not given here.

Experiments:
Coxsackievirus B4 [1] = assay: Antiviral activity against Coxsackie virus B4 in human HeLa cells assessed as inhibition of virus-induced cytopathogenicity; type: functional; details: Enterovirus B
Procedure, shortened: (§1)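 Confluent cell monolayers (E6SM, HEL, HeLa or Vero, per line) inoculated with 100 CCID50 virus; 1 h adsorption, residual virus removed, then incubated with compound at 400, 200, 100 … µg/ml. Cytopathicity scored once complete in untreated virus controls; MIC = concentration inhibiting virus-induced cytopathicity.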

Human alphaherpesvirus 1 [2] = assay: Antiviral activity against HSV1 KOS in human HEL cells assessed as reduction of virus-induced cytopathogenicity; type: functional; details: Human alphaherpesvirus 1, KOS; procedure, shortened: as §1
Sindbis virus = assay: Antiviral activity against Sindbis virus in african green monkey Vero cells assessed as reduction of virus-induced cytopathogenicity; type: functional; procedure, shortened: as §1
[3] = system: Vesicular stomatitis virus; assay: Antiviral activity against in Vesicular stomatitis virus in human E6SM cells assessed as reduction of virus-induced cytopathogenicity; type: functional; procedure, shortened: as §1
[4] = system: Vesicular stomatitis virus; assay: Antiviral activity against vesicular stomatitis virus in human HeLa cells assessed as inhibition of virus-induced cytopathogenicity; type: functional; procedure, shortened: as §1
Human alphaherpesvirus 1 [5] = assay: Antiviral activity against HSV1 KOS in human E6SM cells assessed as reduction of virus-induced cytopathogenicity; type: functional; details: Human alphaherpesvirus 1, KOS; procedure, shortened: as §1
Human alphaherpesvirus 1 [6] = assay: Antiviral activity against thymidine kinase deficient and acyclovir resistant HSV1 KOS in human HEL cells assessed as reduction of virus-induced cytopathogenicity; type: functional; details: Human alphaherpesvirus 1, KOS; procedure, shortened: as §1
[7] = system: Mycobacterium tuberculosis; assay: Antitubercular activity against Mycobacterium tuberculosis H37Rv at 6.25 ug/ml by MABA assay; type: functional
[8] = system: Human immunodeficiency virus 1; assay: Antiviral activity against HIV1 3B in human MT4 cells assessed as protection against virus-induced cytopathogenicity by MTT assay; type: functional, organism-based; parameters: Activity: concentration or dose not given beside the values; details: for IC50: Human immunodeficiency virus 1, 3B, MT4
Procedure, shortened: (§2)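 MT-4 cells at 6 × 10⁵ cells/ml infected with HIV-1 IIIB or HIV-2 ROD at 100–300 CCID50; compounds in serial five-fold dilutions, triplicate mock- and virus-infected wells. MTT viability read at 540 and 690 nm after 5 days, median OD of three wells; EC50 = 50% protection from viral cytopathic effect.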

Human alphaherpesvirus 2 [9] = assay: Antiviral activity against HSV2 G in human HEL cells assessed as reduction of virus-induced cytopathogenicity; type: functional; details: Human alphaherpesvirus 2, G; procedure, shortened: as §1
Human alphaherpesvirus 2 [10] = assay: Antiviral activity against HSV2 G in human E6SM cells assessed as reduction of virus-induced cytopathogenicity; type: functional; details: Human alphaherpesvirus 2, G; procedure, shortened: as §1
Human betaherpesvirus 5 [11] = assay: Antiviral activity against human cytomegalovirus AD169 infected HEL cells assessed as reduction in virus plaque formation; type: functional, organism-based; details: Human betaherpesvirus 5, AD169, HEL
[12] = system: Human immunodeficiency virus 2; assay: Antiviral activity against HIV2 ROD in human MT4 cells assessed as protection against virus-induced cytopathogenicity by MTT assay; type: functional, organism-based; parameters: Activity: concentration or dose not given beside the values; details: for IC50: Human immunodeficiency virus 2, ROD, MT4; procedure, shortened: as §2
Human respirovirus 3 = assay: Antiviral activity against Parainfluenza 3 virus in african green monkey Vero cells assessed as reduction of virus-induced cytopathogenicity; type: functional; procedure, shortened: as §1
Human alphaherpesvirus 3 [13] = assay: Antiviral activity against TK+ VZV OKA infected HEL cells assessed as reduction in virus plaque formation; type: functional, organism-based; details: Human alphaherpesvirus 3, OKA
[14] = Cytotoxicity against human HEL cells assessed as alteration of cell morphology; type: cell-based
Procedure, shortened: (§3)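 Uninfected cell cultures exposed to test compounds alongside antiviral assays; minimum cytotoxic concentration (MCC) = concentration causing a microscopically detectable alteration of cell morphology.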

[15] = system: Respiratory syncytial virus; assay: Antiviral activity against respiratory syncytial virus in human HeLa cells assessed as inhibition of virus-induced cytopathogenicity; type: functional; procedure, shortened: as §1
[16] = Cytotoxicity against human E6SM cells; type: cell-based; details: E6SM cells; procedure, shortened: as §3
[17] = system: Vesicular stomatitis virus; assay: Antiviral activity against in Vesicular stomatitis virus in human HEL cells assessed as reduction of virus-induced cytopathogenicity; type: functional; procedure, shortened: as §1
[18] = Cytotoxicity against human HeLa cells; type: cell-based; procedure, shortened: as §3
[19] = system: Mammalian orthoreovirus 1; assay: Antiviral activity against Reo virus 1 in african green monkey Vero cells assessed as reduction of virus-induced cytopathogenicity; type: functional; procedure, shortened: as §1
Human betaherpesvirus 5 [20] = assay: Antiviral activity against human cytomegalovirus Davis infected HEL cells assessed as reduction in virus plaque formation; type: functional, organism-based; details: Human betaherpesvirus 5, Davis
Vero = assay: Cytotoxicity against african green monkey Vero cells; type: cell-based; details: chlorocebus sabaeus; procedure, shortened: as §3
[21] = Cytotoxicity against human HEL cells assessed as reduction of cell growth; type: cell-based
Procedure, shortened: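 HEL cells; CC50 = compound concentration reducing cell growth by 50%.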

Punta Toro virus = assay: Antiviral activity against Punta Toro virus in african green monkey Vero cells assessed as reduction of virus-induced cytopathogenicity; type: functional; procedure, shortened: as §1
[22] = Cytotoxicity against human MT4 cells by MTT assay; type: cell-based
Procedure, shortened: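 Mock-infected MT-4 cells (6 × 10⁵ cells/ml) with serial five-fold compound dilutions in triplicate; MTT reduction read at 540 and 690 nm after 5 days, median OD of three wells; CC50 = concentration reducing OD540 of mock-infected control by 50%.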

Coxsackievirus B4 [23] = assay: Antiviral activity against Coxsackie virus B4 in african green monkey Vero cells assessed as reduction of virus-induced cytopathogenicity; type: functional; details: Enterovirus B; procedure, shortened: as §1
Human alphaherpesvirus 1 [24] = assay: Antiviral activity against thymidine kinase deficient and acyclovir resistant HSV1 KOS in human E6SM cells assessed as reduction of virus-induced cytopathogenicity; type: functional; details: Human alphaherpesvirus 1, KOS; procedure, shortened: as §1
Human alphaherpesvirus 3 [25] = assay: Antiviral activity against TK- VZV 07/1 infected HEL cells assessed as reduction in virus plaque formation; type: functional, organism-based; details: Human alphaherpesvirus 3, 07/1, HEL

Row | Compound | MIC (Coxsackievirus B4 [1]) [µg/mL] | MIC (Human alphaherpesvirus 1 [2]) [µg/mL] | MIC (Sindbis virus) [µg/mL] | MIC [3] [µg/mL] | MIC [4] [µg/mL] | MIC (Human alphaherpesvirus 1 [5]) [µg/mL] | MIC (Human alphaherpesvirus 1 [6]) [µg/mL] | Activity [8] [%] | IC50 [8] [µg/mL] | MIC (Human alphaherpesvirus 2 [9]) [µg/mL] | MIC (Human alphaherpesvirus 2 [10]) [µg/mL] | EC50 (Human betaherpesvirus 5 [11]) [µg/mL] | Activity [12] [%] | IC50 [12] [µg/mL] | MIC (Human respirovirus 3) [µg/mL] | EC50 (Human alphaherpesvirus 3 [13]) [µg/mL] | MCC [14] [µg/mL] | MIC [15] [µg/mL] | MCC [16] [µg/mL] | MIC [17] [µg/mL] | other results
1 | C=CCNC(=S)Nc1ccc(OCc2n[nH]c(=S)n2CC=C)cc1 | > 80 | 240 (≈ 664 µM) | > 80 | > 400 | > 80 | 240 (≈ 664 µM) | 240 (≈ 664 µM) | 3 | > 66.5 | 240 (≈ 664 µM) | 240 (≈ 664 µM) | 100 (≈ 277 µM) | 1 | > 69.7 | > 80 | 41 (≈ 113 µM) | > 400 | > 80 | > 400 | > 400 | inhibition at 6.25 µg/mL [7]: 59%; MCC [18]: 400 µg/mL; MIC [19]: > 80 µg/mL; EC50 (Human betaherpesvirus 5 [20]): 77 µg/mL (≈ 213 µM); Activity (Vero): 400 µg/mL; CC50 [21]: > 50 µg/mL; MIC (Punta Toro virus): > 80 µg/mL; CC50 [22]: 71.5 µg/mL (≈ 198 µM); MIC (Coxsackievirus B4 [23]): 48 µg/mL (≈ 133 µM); MIC (Human alphaherpesvirus 1 [24]): 240 µg/mL (≈ 664 µM); EC50 (Human alphaherpesvirus 3 [25]): 46 µg/mL (≈ 127 µM)
2 | Nc1ccc(OCc2n[nH]c(=S)n2-c2ccccc2)cc1 | > 400 | > 400 | > 80 | > 400 | > 400 | > 400 | > 400 | 2 | > 125 | 240 (≈ 804 µM) | 240 (≈ 804 µM) | > 100 | 2.5 | > 125 | > 80 | > 100 | > 400 | > 400 | > 400 | > 400 | Activity [7]: inactive; MCC [18]: > 400 µg/mL; MIC [19]: > 80 µg/mL; EC50 (Human betaherpesvirus 5 [20]): > 100 µg/mL; Activity (Vero): 400 µg/mL; CC50 [21]: > 50 µg/mL; MIC (Punta Toro virus): > 80 µg/mL; CC50 [22]: > 125 µg/mL; MIC (Coxsackievirus B4 [23]): 48 µg/mL (≈ 161 µM); MIC (Human alphaherpesvirus 1 [24]): > 400 µg/mL; EC50 (Human alphaherpesvirus 3 [25]): > 100 µg/mL
3 | CNC(=S)Nc1ccc(OCc2n[nH]c(=S)n2C)cc1 | > 400 | > 400 | > 80 | > 400 | > 400 | > 400 | > 400 | 1 | > 112 | 240 (≈ 776 µM) | 240 (≈ 776 µM) | > 100 | 1 | > 125 | > 80 | > 100 | > 400 | > 400 | > 400 | > 400 | Activity [7]: inactive; MCC [18]: > 400 µg/mL; MIC [19]: > 80 µg/mL; EC50 (Human betaherpesvirus 5 [20]): > 100 µg/mL; Activity (Vero): 400 µg/mL; CC50 [21]: > 50 µg/mL; MIC (Punta Toro virus): > 80 µg/mL; CC50 [22]: ≥ 112 µg/mL; MIC (Coxsackievirus B4 [23]): > 80 µg/mL; MIC (Human alphaherpesvirus 1 [24]): > 400 µg/mL; EC50 (Human alphaherpesvirus 3 [25]): > 100 µg/mL
